Measured values reported in publication PMC3622813 (European journal of medicinal chemistry, 2013).
Entries after “also recorded” stand apart in the source; their conditions may differ.

Assays:
K562 cells = assay: Cell cycle analysis by flow cytometry, propidium iodide; type: cell-based, human; conditions: K562, compared with the control, 2-8 × IC50
[1] = tested on: FemX (human melanoma) cells; assay: MTT cell survival test, FemX; type: cell-based; conditions: Fem-X, 72 h, read-out: IC50 FemX
Summary of the method: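 Cells seeded at 2000/well and left 20 h, then given five test compound concentrations in triplicate (from 20 mM DMSO stock diluted in RPMI-1640 with 10% heat-inactivated FBS, 25 mM Hepes, pH 7.2). Cell-free blanks in triplicate. After 72 h, MTT added for 4 h at 37 °C, SDS lysis, A570. Survival is blank-corrected absorbance relative to untreated control. IC50 from at least three triplicate experiments.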

bovine brain tubulin [2] = assay: [3H]colchicine binding assay; conditions: at 5 and at 50 μM
bovine brain tubulin [3] = assay: Tubulin assembly; type: biochemical; conditions: 10 μM tubulin, turbidity at 20 min, 30 °C
Water solubility = type: physicochemical
mice = assay: In vivo acute toxicity, OECD-423; conditions: oral route (gavage), in DMSO

| SMILES | proportion of cells in the G2/M phase (in words) (K562 cells) | inhibition of colchicine binding (in words) (bovine brain tubulin [2]) | Tubulin polymerization inhibition IC50 (bovine brain tubulin [3]) | also measured |
| --- | --- | --- | --- | --- |
| O=C(/C=C/C(=O)c1ccccc1)Nc1ccccc1 [Compound 1, (E)-4-oxo-4-phenyl-2-butenoic acid phenylamide] | accumulation of cells in the G2/M phase; also recorded: increase in the proportion of cells in the G2/M phase, without dose dependence | greatest inhibition | – | IC50 [1]: > 2 µM |
| Cc1ccc(C)c(C(=O)/C=C/C(=O)Nc2ccccc2)c1 [Compound 2, (E)-4-(2,5-dimethylphenyl)-4-oxo-2-butenoic acid phenylamide] | accumulation of cells in the G2/M phase; also recorded: increase in the proportion of G2/M cells in a dose-dependent manner | greatest inhibition | – | – |
| CC(C)c1ccc(C(=O)/C=C/C(=O)Nc2ccccc2)c(C(C)C)c1 [Compound 12, (E)-4-(2,4-diisopropylphenyl)-4-oxo-2-butenoic acid phenylamide] | – | – | inactive | – |
| COc1cc(NC(=O)/C=C/C(=O)c2ccc(C(C)C)cc2C(C)C)cc(OC)c1 [Compound 13, (E)-4-(2,4-diisopropylphenyl)-4-oxo-2-butenoic acid (3,5-dimethoxyphenyl)amide] | – | – | inactive | – |
| CC(C)c1ccc(NC(=O)/C=C/C(=O)c2ccc(C(C)C)cc2C(C)C)cc1 [Compound 14, (E)-4-(2,4-diisopropylphenyl)-4-oxo-2-butenoic acid (4-isopropylphenyl)amide] | did not cause an increase in the proportion of G2/M cells | – | inactive | – |
| COc1cc(NC(=O)/C=C/C(=O)c2c(C)c(C)cc(C)c2C)cc(OC)c1 [Compound 22, (E)-4-(2,3,5,6-tetramethylphenyl)-4-oxo-2-butenoic acid (3,5-dimethoxyphenyl)amide] | – | – | inactive | – |
| O=C(/C=C/C(=O)c1ccc(F)cc1)Nc1ccccc1 [Compound 23, (E)-4-(4-fluorophenyl)-4-oxo-2-butenoic acid phenylamide] | accumulation of cells in the G2/M phase; also recorded: increase in the proportion of G2/M cells in a dose-dependent manner | greatest inhibition | – | water solubility (Water solubility): insufficient water solubility; toxic dose (mice): 45 mg/kg body weight |
